Values after ≈ are worked out from the molar mass of the structure shown. Active and inactive are the calls of the source. The calls are words filed in the database; no cut-off is given here.
What was measured:
[1] = Cytotoxicity against human MT4 cells; assay type: cell-based
[2] = test system: Vesicular stomatitis virus; assay: Antiviral activity against Vesicular stomatitis virus ATCC VR 1540 infected in African green monkey Vero 76 cells assessed as reduction of virus-plaque formation after 2 days by crystal violet staining; assay type: functional, organism-based; settings: ATCC VR 1540, Vero, 48 h
[3] = test system: Human immunodeficiency virus 1; assay: Antiviral activity against HIV1 3B infected in human MT4 cells assessed as protection against virus-induced cytopathogenicity by MTT assay; assay type: functional, organism-based; settings: Human immunodeficiency virus 1, 3B
[4] = Cytotoxicity against BHK cells assessed as cell viability after 48 to 96 hrs by MTT assay; assay type: cell-based, Mesocricetus auratus; settings: hamster
Yellow fever virus = assay: Antiviral activity against Yellow fever virus 17D infected in BHK cells assessed as protection against virus-induced cytopathogenicity after 3 to 4 days by MTT assay; assay type: functional, cell-based
Poliovirus 1 = assay: Antiviral activity against Poliovirus type 1 ATCC VR-1562 infected in African green monkey Vero 76 cells assessed as reduction of virus-plaque formation after 2 days by crystal violet staining; assay type: functional, organism-based; settings: Enterovirus C, ATCC VR-1562, Vero, 48 h
Human alphaherpesvirus 1 = assay: Antiviral activity against Human herpesvirus 1 KOS ATCC VR-1493 infected in African green monkey Vero 76 cells assessed as reduction of virus-plaque formation after 3 days by crystal violet staining; assay type: functional, organism-based; settings: Human alphaherpesvirus 1, KOS ATCC VR1493, Vero, 72 h
How it was run: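 Plaque reduction: Vero-76 at 2x10^5 cells/well grown to confluent monolayers, infected 2 h at 50–100 PFU/well; after removing unadsorbed virus, overlay of D-MEM, 1% inactivated FBS, 0.75% methylcellulose with or without serial compound dilutions; 3 days at 37°C, fixed and stained with crystal violet in 50% ethanol, plaques counted; EC50 by linear regression.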

Staphylococcus aureus [5] = assay: Antimicrobial activity against Staphylococcus aureus ATCC 25923 at 400 ug after 18 hrs by disc-diffusion method; assay type: functional; settings: ATCC 25923, 18 h, read-out: IZ
How it was run: (§1)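 Disc diffusion on Mueller-Hinton II agar per CLSI; 9 mm paper discs loaded with 400 µg compound from DMSO solution, dried, placed on agar; growth inhibition zone diameter read after 18 h at 35°C.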

Staphylococcus aureus [6] = assay: Antimicrobial activity against Staphylococcus aureus ATCC 6538 at 400 ug after 18 hrs by disc-diffusion method; assay type: functional; settings: ATCC 6538, 18 h, read-out: IZ; how it was run: as §1
[7] = test system: Staphylococcus epidermidis; assay: Antimicrobial activity against Staphylococcus epidermidis ATCC 12228 at 400 ug after 18 hrs by disc-diffusion method; assay type: functional; settings: ATCC 12228, 18 h, read-out: IZ; how it was run: as §1
Bacillus cereus = assay: Antimicrobial activity against Bacillus cereus ATCC 11778 at 400 ug after 18 hrs by disc-diffusion method; assay type: functional; settings: ATCC 11778, 18 h, read-out: IZ; how it was run: as §1
Enterococcus hirae = assay: Antimicrobial activity against Enterococcus hirae ATCC 10541 at 400 ug after 18 hrs by disc-diffusion method; assay type: functional; settings: for zone of inhibition at 400 µg/disc: ATCC 10541, 18 h, read-out: IZ; how it was run: as §1
Micrococcus luteus [8] = assay: Antimicrobial activity against Micrococcus luteus ATCC 10240 at 400 ug after 18 hrs by disc-diffusion method; assay type: functional; settings: ATCC 10240, 18 h, read-out: IZ; how it was run: as §1
Micrococcus luteus [9] = assay: Antimicrobial activity against Micrococcus luteus ATCC 9341 at 400 ug after 18 hrs by disc-diffusion method; assay type: functional; settings: ATCC 9341, 18 h, read-out: IZ; how it was run: as §1
Staphylococcus aureus [10] = assay: Antimicrobial activity against Staphylococcus aureus NCTC 4163 after 18 hrs by twofold serial microdilution method; assay type: functional; settings: NCTC 4163, 18 h
Staphylococcus aureus [11] = assay: Antimicrobial activity against Staphylococcus aureus ATCC 29213 after 18 hrs by twofold serial microdilution method; assay type: functional; settings: ATCC 29213, 18 h
[12] = test system: Staphylococcus epidermidis; assay: Antimicrobial activity against Staphylococcus epidermidis ATCC 35984 after 18 hrs by twofold serial microdilution method; assay type: functional; settings: ATCC 35984, 18 h
Staphylococcus aureus [13] = assay: Antimicrobial activity against hospital methicillin-resistant Staphylococcus aureus 53/05 after 18 hrs by twofold serial microdilution method; assay type: functional; settings: 53/05, 18 h
How it was run: (§2)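 Twofold serial microdilution in Mueller-Hinton broth. Compound stock was made in DMSO and diluted in sterile water. Tested range was 0.125–512 µg/mL. Final inoculum was 10^5 CFU/mL. Plates were incubated 18 h at 35 °C. MIC is the lowest concentration preventing visible growth.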

Staphylococcus aureus [14] = assay: Antimicrobial activity against hospital methicillin-resistant Staphylococcus aureus 54/05 after 18 hrs by twofold serial microdilution method; assay type: functional; settings: 54/05, 18 h; how it was run: as §2
Staphylococcus aureus [15] = assay: Antimicrobial activity against hospital methicillin-resistant Staphylococcus aureus 57/05 after 18 hrs by twofold serial microdilution method; assay type: functional; settings: 57/05, 18 h; how it was run: as §2
Staphylococcus aureus [16] = assay: Antimicrobial activity against hospital methicillin-resistant Staphylococcus aureus 79/05 after 18 hrs by twofold serial microdilution method; assay type: functional; settings: 79/05, 18 h; how it was run: as §2
Staphylococcus aureus [17] = assay: Antimicrobial activity against hospital methicillin-resistant Staphylococcus aureus 522/11 after 18 hrs by twofold serial microdilution method; assay type: functional; settings: 522/11, 18 h; how it was run: as §2
Staphylococcus aureus [18] = assay: Antimicrobial activity against hospital methicillin-resistant Staphylococcus aureus 573/11 after 18 hrs by twofold serial microdilution method; assay type: functional; settings: 573/11, 18 h; how it was run: as §2
[19] = test system: Staphylococcus epidermidis; assay: Antimicrobial activity against hospital methicillin-resistant Staphylococcus epidermidis 16/04 after 18 hrs by twofold serial microdilution method; assay type: functional; settings: 16/04, 18 h; how it was run: as §2
Staphylococcus aureus [20] = assay: Ratio of ciprofloxacin MIC to compound MIC for hospital methicillin-resistant Staphylococcus aureus 53/05 after 18 hrs by twofold serial microdilution method; assay type: functional
How it was run: (§3)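 Ratio of MICs for ciprofloxacin and test agent, each from twofold serial broth microdilution in Mueller-Hinton broth following CLSI guidelines. DMSO stock was diluted in sterile water to 0.125–512 µg/mL, with a final inoculum of 10^5 CFU/mL.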

Staphylococcus aureus [21] = assay: Ratio of ciprofloxacin MIC to compound MIC for hospital methicillin-resistant Staphylococcus aureus 54/05 after 18 hrs by twofold serial microdilution method; assay type: functional; how it was run: as §3
Staphylococcus aureus [22] = assay: Ratio of ciprofloxacin MIC to compound MIC for hospital methicillin-resistant Staphylococcus aureus 80/05 after 18 hrs by twofold serial microdilution method; assay type: functional; how it was run: as §3
Staphylococcus aureus [23] = assay: Ratio of ciprofloxacin MIC to compound MIC for hospital methicillin-resistant Staphylococcus aureus 81/05 after 18 hrs by twofold serial microdilution method; assay type: functional; how it was run: as §3
[24] = test system: Staphylococcus epidermidis; assay: Ratio of ciprofloxacin MIC to compound MIC for hospital methicillin-resistant Staphylococcus epidermidis 23/04 after 18 hrs by twofold serial microdilution method; assay type: functional; how it was run: as §3
[25] = test system: Staphylococcus epidermidis; assay: Ratio of ciprofloxacin MIC to compound MIC for hospital methicillin-resistant Staphylococcus epidermidis 31/04 after 18 hrs by twofold serial microdilution method; assay type: functional; how it was run: as §3
[26] = test system: Staphylococcus epidermidis; assay: Ratio of ciprofloxacin MIC to compound MIC for hospital methicillin-resistant Staphylococcus epidermidis 62/04 after 18 hrs by twofold serial microdilution method; assay type: functional; how it was run: as §3
[27] = test system: Mycobacterium tuberculosis; assay: Antimycobacterial activity against Mycobacterium tuberculosis H37Rv ATCC 25618; assay type: functional
How it was run: (§4)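 Classical test-tube successive-dilution method in Youmans' modification of Proskauer and Beck liquid medium with 10% bovine serum. Inoculum came from 14-day cultures. DMSO stock was 10 mg/mL, diluted geometrically in medium. Tubes were incubated at 37 °C. Concentrations tested were 3.1, 6.2, 12.5, 25, 50 and 100 µg/ml. MIC is the minimum concentration inhibiting growth relative to compound-free tubes.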

[28] = test system: Mycobacterium tuberculosis; assay: Antimycobacterial activity against drug-sensitive Mycobacterium tuberculosis Spec. 192; assay type: functional; how it was run: as §4

SMILES	EC50 [2] [µM]	EC50 [3] [µM]	EC50 (Yellow fever virus) [µM]	EC50 (Poliovirus 1) [µM]	EC50 (Human alphaherpesvirus 1) [µM]	zone of inhibition at 400 µg/disc (Staphylococcus aureus [5]) [mm]	zone of inhibition at 400 µg/disc (Staphylococcus aureus [6]) [mm]	zone of inhibition at 400 µg/disc [7] [mm]	zone of inhibition at 400 µg/disc (Bacillus cereus) [mm]	zone of inhibition at 400 µg/disc (Micrococcus luteus [8]) [mm]	zone of inhibition at 400 µg/disc (Micrococcus luteus [9]) [mm]	MIC (Staphylococcus aureus [10]) [µg/mL]	MIC (Staphylococcus aureus [11]) [µg/mL]	MIC [12] [µg/mL]	MIC (Staphylococcus aureus [13]) [µg/mL]	MIC (Staphylococcus aureus [15]) [µg/mL]	MIC (Staphylococcus aureus [16]) [µg/mL]	MIC (Staphylococcus aureus [17]) [µg/mL]	MIC (Staphylococcus aureus [18]) [µg/mL]	MIC [19] [µg/mL]	also measured
FC(F)(F)c1cccc(NC(S)=NCc2ccccc2)c1	> 35	> 45	> 45	> 35	> 35	19	15	17	15	15	19	16 (≈ 51.6 µM)	8 (≈ 25.8 µM)	16 (≈ 51.6 µM)	8 (≈ 25.8 µM)	8 (≈ 25.8 µM)	16 (≈ 51.6 µM)	16 (≈ 51.6 µM)	16 (≈ 51.6 µM)	16 (≈ 51.6 µM)	CC50 [1]: 45 µM; CC50 [4]: 45 µM; inhibition zone (IZ) (Enterococcus hirae): inactive; MIC (Staphylococcus aureus [14]): 8 µg/mL (≈ 25.8 µM); Ratio (Staphylococcus aureus [20]): 128; Ratio (Staphylococcus aureus [21]): 128; Ratio (Staphylococcus aureus [22]): 128; Ratio (Staphylococcus aureus [23]): 128; Ratio [24]: 128; Ratio [25]: 128; Ratio [26]: 128; MIC [27]: 25 µg/mL (≈ 80.6 µM); MIC [28]: 25 µg/mL (≈ 80.6 µM)
O=C(O)c1cn(C2CC2)c2cc(N3CCNCC3)c(F)cc2c1=O [CIPROFLOXACIN]	–	–	–	–	–	26	28	30	30	22	24	0.25 (≈ 0.754 µM)	0.5 (≈ 1.51 µM)	0.25 (≈ 0.754 µM)	64 (≈ 193 µM)	128 (≈ 386 µM)	64 (≈ 193 µM)	128 (≈ 386 µM)	64 (≈ 193 µM)	32 (≈ 96.6 µM)	zone of inhibition at 400 µg/disc (Enterococcus hirae): 18 mm
FC(F)(F)c1cccc(NC(S)=Nc2ccc(Cl)c(Cl)c2)c1	> 16	> 9	> 9.5	> 16	> 16	14	14	13	13	16	15	0.5 (≈ 1.37 µM)	0.5 (≈ 1.37 µM)	1 (≈ 2.74 µM)	2 (≈ 5.48 µM)	2 (≈ 5.48 µM)	2 (≈ 5.48 µM)	1 (≈ 2.74 µM)	1 (≈ 2.74 µM)	2 (≈ 5.48 µM)	zone of inhibition at 400 µg/disc (Enterococcus hirae): 15 mm; MIC (Staphylococcus aureus [14]): 2 µg/mL (≈ 5.48 µM); Ratio (Staphylococcus aureus [20]): 128; Ratio (Staphylococcus aureus [21]): 128; Ratio (Staphylococcus aureus [22]): 128; Ratio (Staphylococcus aureus [23]): 128; Ratio [24]: 128; Ratio [25]: 128; Ratio [26]: 128; MIC [27]: 50 µg/mL (≈ 137 µM); MIC [28]: 100 µg/mL (≈ 274 µM)

— ChEMBL document CHEMBL3616436, “Synthesis, cytotoxicity and antimicrobial activity of thiourea derivatives incorporating 3-(trifluoromethyl)phenyl moiety” (Eur J Med Chem, 2015)
